Source: ChEMBL document CHEMBL2417369, “Synthesis and evaluation of heteroaryl substituted diazaspirocycles as scaffolds to probe the ATP-binding site of protein kinases” (Bioorg Med Chem, 2013)

Key:
[1] = Inhibition of PKA (unknown origin) using LRRASLG as substrate after 1 hr by fluorescence assay; parameters: species or system Homo sapiens
[2] = target: Fibroblast growth factor receptor 3 (Homo sapiens) (UniProt P22607); assay: Inhibition of FGFR3 (unknown origin) at 30 uM by microfluidic mobility shift assay relative to control
Outline: (§1)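 Single-point screen at 30 µM test compound across a 24-kinase panel in a microfluidic assay format. ATP was set near each enzyme's Km,[ATP]. […] The pan-AGC inhibitor H-89 served as an internal control on every assay plate.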

[3] = target: T1, Mitogen-activated protein kinase 12 (Homo sapiens) (UniProt P53778); assay: Inhibition of p38gamma (unknown origin) at 30 uM by microfluidic mobility shift assay relative to control
T1 sequence (whole entry): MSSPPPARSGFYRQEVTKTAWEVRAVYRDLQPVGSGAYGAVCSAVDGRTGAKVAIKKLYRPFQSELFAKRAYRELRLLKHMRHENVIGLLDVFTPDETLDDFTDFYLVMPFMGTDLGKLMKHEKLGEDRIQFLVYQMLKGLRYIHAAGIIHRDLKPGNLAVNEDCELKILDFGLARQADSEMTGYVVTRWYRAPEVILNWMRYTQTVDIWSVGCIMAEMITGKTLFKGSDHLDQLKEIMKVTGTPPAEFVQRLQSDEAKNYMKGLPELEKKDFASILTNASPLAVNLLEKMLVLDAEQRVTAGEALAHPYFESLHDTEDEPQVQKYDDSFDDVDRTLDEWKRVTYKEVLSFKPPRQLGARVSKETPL
Outline: (§2)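 Single-point screen against a 24-kinase panel in a commercial microfluidic assay format. Compounds were tested at 30 µM, with ATP at approximately the Km,[ATP] of each enzyme. H-89 was included on each assay plate as an internal control.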

[4] = target: Serine/threonine-protein kinase MARK2 (Homo sapiens) (UniProt Q7KZI7); assay: Inhibition of MARK2 (unknown origin) at 30 uM by microfluidic mobility shift assay relative to control; outline: as §1
[5] = target: T2, Serine/threonine-protein kinase BRSK2 (Homo sapiens) (UniProt Q8IWQ3); assay: Inhibition of BRSK2 (unknown origin) at 30 uM by microfluidic mobility shift assay relative to control; outline: as §1
T2 sequence (whole entry): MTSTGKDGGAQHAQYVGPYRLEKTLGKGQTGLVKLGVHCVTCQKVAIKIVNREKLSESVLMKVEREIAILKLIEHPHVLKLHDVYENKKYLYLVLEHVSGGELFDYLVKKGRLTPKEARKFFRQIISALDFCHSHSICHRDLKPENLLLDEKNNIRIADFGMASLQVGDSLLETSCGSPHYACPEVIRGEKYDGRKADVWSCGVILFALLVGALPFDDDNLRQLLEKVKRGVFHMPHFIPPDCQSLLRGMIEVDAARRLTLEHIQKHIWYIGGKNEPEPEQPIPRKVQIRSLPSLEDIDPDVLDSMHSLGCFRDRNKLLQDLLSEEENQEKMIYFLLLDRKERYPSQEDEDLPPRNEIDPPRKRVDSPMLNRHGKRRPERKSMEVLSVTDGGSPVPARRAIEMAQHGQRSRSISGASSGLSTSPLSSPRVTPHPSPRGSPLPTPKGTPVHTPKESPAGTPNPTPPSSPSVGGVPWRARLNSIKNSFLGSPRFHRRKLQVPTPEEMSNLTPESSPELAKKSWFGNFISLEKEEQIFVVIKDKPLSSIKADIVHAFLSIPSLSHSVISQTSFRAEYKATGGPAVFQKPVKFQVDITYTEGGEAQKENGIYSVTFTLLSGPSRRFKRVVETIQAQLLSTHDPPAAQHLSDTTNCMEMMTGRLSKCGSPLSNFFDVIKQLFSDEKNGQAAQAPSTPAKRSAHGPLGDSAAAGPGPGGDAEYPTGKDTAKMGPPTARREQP

[6] = target: Mitogen-activated protein kinase 3 (Homo sapiens, UniProt P27361); assay: Inhibition of MAPK3 (unknown origin) at 30 uM by microfluidic mobility shift assay relative to control; outline: as §1
Homo sapiens = species: Homo sapiens; assay: Inhibition of PKGalpha (unknown origin) at 30 uM by microfluidic mobility shift assay relative to control; outline: as §2
[7] = target: T3, Protein kinase C zeta type (Homo sapiens) (UniProt Q05513); assay: Inhibition of PKCzeta (unknown origin) at 30 uM by microfluidic mobility shift assay relative to control; outline: as §2
T3 sequence (whole entry): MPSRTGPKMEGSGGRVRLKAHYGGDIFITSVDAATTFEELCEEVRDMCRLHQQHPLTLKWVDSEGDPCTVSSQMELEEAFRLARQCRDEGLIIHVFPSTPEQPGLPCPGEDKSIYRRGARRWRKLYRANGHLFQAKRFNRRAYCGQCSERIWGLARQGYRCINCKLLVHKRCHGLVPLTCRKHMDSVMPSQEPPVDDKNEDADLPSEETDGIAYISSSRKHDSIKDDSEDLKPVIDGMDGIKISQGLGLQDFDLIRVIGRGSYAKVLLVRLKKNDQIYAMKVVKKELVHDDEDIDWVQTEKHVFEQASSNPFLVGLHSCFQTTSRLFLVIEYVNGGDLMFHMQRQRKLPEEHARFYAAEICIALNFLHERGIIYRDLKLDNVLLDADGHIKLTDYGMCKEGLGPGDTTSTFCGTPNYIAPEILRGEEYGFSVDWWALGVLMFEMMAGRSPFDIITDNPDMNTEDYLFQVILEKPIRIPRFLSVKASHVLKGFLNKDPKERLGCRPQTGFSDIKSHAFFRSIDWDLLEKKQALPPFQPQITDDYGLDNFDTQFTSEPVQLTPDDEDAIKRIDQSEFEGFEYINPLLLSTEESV

[8] = target: T4, Serine/threonine-protein kinase Sgk3 (Homo sapiens) (UniProt Q96BR1); assay: Inhibition of SGK3 (unknown origin) at 30 uM by microfluidic mobility shift assay relative to control; outline: as §2
T4 sequence (whole entry): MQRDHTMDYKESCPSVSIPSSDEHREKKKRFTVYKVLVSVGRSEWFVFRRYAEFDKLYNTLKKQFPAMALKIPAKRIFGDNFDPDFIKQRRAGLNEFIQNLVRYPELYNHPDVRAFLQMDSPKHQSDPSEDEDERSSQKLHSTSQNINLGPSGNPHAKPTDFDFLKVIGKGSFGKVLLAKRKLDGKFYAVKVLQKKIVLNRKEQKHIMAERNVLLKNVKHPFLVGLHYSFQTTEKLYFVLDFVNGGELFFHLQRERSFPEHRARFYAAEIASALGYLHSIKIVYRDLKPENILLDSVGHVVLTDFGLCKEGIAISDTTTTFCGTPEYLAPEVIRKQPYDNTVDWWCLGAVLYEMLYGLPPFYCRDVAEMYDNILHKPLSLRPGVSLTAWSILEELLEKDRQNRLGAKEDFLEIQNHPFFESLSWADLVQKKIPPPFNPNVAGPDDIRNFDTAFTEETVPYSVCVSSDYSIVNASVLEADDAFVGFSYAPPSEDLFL

[9] = target: Mitogen-activated protein kinase kinase kinase kinase 4 (Homo sapiens) (UniProt O95819); assay: Inhibition of HGK (unknown origin) at 30 uM by microfluidic mobility shift assay relative to control; outline: as §1
Sequence of Mitogen-activated protein kinase kinase kinase kinase 4 (Homo sapiens) (O95819 2-1239 limits assumed): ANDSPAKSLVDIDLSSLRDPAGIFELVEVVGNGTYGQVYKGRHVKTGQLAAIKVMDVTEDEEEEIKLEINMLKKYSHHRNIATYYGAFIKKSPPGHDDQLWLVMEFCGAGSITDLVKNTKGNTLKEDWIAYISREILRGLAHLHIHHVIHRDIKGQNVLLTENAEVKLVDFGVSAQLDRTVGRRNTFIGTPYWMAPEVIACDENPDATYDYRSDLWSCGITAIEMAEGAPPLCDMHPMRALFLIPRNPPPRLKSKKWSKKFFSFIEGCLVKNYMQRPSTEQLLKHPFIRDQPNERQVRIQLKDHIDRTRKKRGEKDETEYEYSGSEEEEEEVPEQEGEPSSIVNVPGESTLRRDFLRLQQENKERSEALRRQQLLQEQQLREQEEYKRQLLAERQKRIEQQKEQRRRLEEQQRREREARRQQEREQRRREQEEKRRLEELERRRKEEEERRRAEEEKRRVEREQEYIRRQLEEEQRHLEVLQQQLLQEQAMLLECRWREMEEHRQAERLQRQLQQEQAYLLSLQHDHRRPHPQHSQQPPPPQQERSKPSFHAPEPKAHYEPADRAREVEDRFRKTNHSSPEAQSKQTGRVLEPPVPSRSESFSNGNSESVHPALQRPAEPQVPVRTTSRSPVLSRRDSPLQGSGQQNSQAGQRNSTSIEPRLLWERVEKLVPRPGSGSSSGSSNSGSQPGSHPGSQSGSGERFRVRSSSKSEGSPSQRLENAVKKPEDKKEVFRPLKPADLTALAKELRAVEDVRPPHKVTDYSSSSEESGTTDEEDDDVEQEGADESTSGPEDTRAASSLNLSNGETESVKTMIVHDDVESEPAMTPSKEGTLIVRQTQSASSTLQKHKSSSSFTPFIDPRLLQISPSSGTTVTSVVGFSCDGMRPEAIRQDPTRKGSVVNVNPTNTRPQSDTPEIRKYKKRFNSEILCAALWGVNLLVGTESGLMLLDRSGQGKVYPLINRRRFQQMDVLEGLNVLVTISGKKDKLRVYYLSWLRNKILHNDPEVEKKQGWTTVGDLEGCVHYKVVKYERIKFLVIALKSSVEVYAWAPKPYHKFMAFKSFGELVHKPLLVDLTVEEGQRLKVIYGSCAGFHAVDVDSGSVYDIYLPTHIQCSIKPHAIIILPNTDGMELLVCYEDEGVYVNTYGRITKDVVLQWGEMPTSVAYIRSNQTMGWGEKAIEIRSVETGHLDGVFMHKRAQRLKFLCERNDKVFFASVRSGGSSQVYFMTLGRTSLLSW

Sequence of Fibroblast growth factor receptor 3 (Homo sapiens) (P22607 23-806 limits assumed): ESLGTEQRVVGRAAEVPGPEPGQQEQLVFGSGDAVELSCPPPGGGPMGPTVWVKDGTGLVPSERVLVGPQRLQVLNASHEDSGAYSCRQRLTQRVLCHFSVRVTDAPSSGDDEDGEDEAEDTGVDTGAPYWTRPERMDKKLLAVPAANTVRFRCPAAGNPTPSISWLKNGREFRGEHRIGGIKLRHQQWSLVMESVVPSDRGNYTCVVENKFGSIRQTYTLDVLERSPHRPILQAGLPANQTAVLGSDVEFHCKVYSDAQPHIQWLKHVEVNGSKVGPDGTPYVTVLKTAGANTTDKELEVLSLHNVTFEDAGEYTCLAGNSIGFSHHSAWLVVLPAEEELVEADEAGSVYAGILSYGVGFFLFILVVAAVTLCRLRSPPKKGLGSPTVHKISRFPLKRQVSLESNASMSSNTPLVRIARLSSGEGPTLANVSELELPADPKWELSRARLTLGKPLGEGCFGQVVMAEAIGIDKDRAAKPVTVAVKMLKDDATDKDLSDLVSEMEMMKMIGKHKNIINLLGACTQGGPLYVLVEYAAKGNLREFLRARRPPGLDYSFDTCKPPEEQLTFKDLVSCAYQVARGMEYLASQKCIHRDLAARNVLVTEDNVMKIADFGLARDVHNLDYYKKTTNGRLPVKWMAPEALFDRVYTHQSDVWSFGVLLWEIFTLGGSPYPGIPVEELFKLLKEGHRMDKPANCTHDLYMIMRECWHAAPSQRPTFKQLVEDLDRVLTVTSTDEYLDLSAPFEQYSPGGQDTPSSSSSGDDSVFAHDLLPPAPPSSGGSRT
Sequence of Serine/threonine-protein kinase MARK2 (Homo sapiens) (Q7KZI7 whole entry): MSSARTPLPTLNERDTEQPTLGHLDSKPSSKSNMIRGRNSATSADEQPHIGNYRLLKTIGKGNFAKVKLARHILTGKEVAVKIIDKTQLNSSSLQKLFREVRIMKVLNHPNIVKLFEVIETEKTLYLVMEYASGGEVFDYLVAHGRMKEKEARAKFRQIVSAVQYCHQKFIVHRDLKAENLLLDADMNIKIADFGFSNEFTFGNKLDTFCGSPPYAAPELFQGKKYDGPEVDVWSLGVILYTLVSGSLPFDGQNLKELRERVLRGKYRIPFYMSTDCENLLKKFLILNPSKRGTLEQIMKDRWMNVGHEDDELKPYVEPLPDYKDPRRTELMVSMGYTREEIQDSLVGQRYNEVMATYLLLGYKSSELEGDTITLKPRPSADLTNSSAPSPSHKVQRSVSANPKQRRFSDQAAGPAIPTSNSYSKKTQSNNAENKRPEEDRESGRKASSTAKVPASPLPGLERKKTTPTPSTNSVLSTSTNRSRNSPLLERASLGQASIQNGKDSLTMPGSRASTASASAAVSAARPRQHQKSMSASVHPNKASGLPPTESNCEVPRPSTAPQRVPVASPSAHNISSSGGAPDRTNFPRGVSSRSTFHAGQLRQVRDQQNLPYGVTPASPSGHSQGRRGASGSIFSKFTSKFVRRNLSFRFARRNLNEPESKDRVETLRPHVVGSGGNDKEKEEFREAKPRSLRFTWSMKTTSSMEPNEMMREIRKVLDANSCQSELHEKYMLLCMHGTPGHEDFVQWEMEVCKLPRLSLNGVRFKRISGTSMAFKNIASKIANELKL
Sequence of Mitogen-activated protein kinase 3 (P27361 whole entry): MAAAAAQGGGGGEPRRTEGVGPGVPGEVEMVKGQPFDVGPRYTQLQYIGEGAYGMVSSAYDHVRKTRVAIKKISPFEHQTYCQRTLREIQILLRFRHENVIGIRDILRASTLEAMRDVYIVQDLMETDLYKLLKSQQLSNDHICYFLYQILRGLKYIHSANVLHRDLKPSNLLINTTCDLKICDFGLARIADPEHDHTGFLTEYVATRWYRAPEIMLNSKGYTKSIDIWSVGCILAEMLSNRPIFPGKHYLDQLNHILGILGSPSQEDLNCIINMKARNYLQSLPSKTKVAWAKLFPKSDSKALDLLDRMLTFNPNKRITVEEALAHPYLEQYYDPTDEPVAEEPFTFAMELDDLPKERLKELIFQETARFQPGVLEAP

inhibition [2] [%] | inhibition [3] [%] | inhibition [4] [%] | inhibition [5] [%] | inhibition [6] [%] | inhibition (Homo sapiens) [%] | inhibition [7] [%] | inhibition [8] [%] | inhibition [9] [%] | Structure (SMILES) | IC50 [1] [nM]
7 | 6 | 72 | 16 | 13 | 99 | 0 | 95 | 7 | c1ccc(C2CCNC3(CCN(c4ncnc5[nH]cnc45)CC3)C2)cc1 (racemic) | 149
10 | 3 | 47 | 1 | 7 | 86 | 0 | 27 | 5 | c1ccc(CC2CCC3(CCN(c4ncnc5[nH]cnc45)CC3)NC2)cc1 (racemic) | –
7 | 11 | 60 | 0 | 9 | 99 | 0 | 94 | 2 | c1ccc(CC2CCNC3(CCN(c4ncnc5[nH]cnc45)CC3)C2)cc1 (racemic) | 31

More lines, now with the values behind:

Structure (SMILES) | inhibition [2] [%] | inhibition [3] [%] | inhibition [4] [%] | inhibition [5] [%] | inhibition [6] [%] | inhibition (Homo sapiens) [%] | inhibition [7] [%] | inhibition [8] [%] | inhibition [9] [%] | IC50 [1] [nM]
c1nc(N2CCC3(CCCCN3)CC2)c2nc[nH]c2n1 | – | – | – | – | – | – | – | – | – | 1000
c1nc(N2CCC3(CCCNC3)CC2)c2nc[nH]c2n1 | – | – | – | – | – | – | – | – | – | 80
O=S(=O)(c1cccc2cnccc12)N1CCCC2(CCCNC2)C1 (configuration not stated) | – | – | – | – | – | – | – | – | – | 3600
